Measurements from ChEMBL document CHEMBL1147169, “From pyrroles to 1-oxo-2,3,4,9-tetrahydro-1H-beta-carbolines: a new class of orally bioavailable mGluR1 antagonists” (Bioorg Med Chem Lett, 2007).

How the values were obtained:
[1] = biological target: Metabotropic glutamate receptor 1 (Rattus norvegicus, UniProt P23385); test: Antagonist activity at rat mGluR1a expressed in CHO cells assessed as inhibition of intracellular calcium ion mobilization by FLIPR assay; format: functional, cell-based
[2] = Oral bioavailability in rat; format: ADME, organism-based; settings: in vivo
[3] = Plasma clearance in rat; format: ADME, organism-based
[4] = Cmax in rat; format: ADME, organism-based; settings: in vivo
In short: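 Maximum plasma concentration (ng/ml) measured after oral administration in rat.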

[5] = Oral bioavailability in rat at 1 mg/kg, po; format: ADME, organism-based; settings: in vivo
[6] = Oral bioavailability in rat at 5 mg/kg, po; format: ADME, organism-based; settings: in vivo
[7] = tested on: Mus musculus; test: Reduction of inflammatory pain in late phase of formalin-induced mouse at 30 mg/kg, po; format: ADME, organism-based; set-up: dose 30 mg/kg, route oral; settings: in vivo
In short: (§1)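 Mice given compound po at 10 or 30 mg/kg, 30 min before 20 µl 1% formalin into left hind paw; nociceptive behaviour time (s) scored in early phase (0–5 min) and late phase (20–60 min); n = 8-19; significance p < 0.05 / p < 0.01 versus vehicle.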

[8] = tested on: Mus musculus; test: Reduction of inflammatory pain in early phase of formalin-induced mouse at 30 mg/kg, po; format: ADME, organism-based; set-up: dose 30 mg/kg, route oral; settings: in vivo; in short: as §1
[9] = tested on: Rattus norvegicus; test: Ratio of drug level in rat from brain to plasma at 3 mg/kg, iv after 1 hr; settings: in vivo
[10] = tested on: Mus musculus; test: Reduction of inflammatory pain in late phase of formalin-induced mouse at 10 mg/kg, po; format: ADME, organism-based; set-up: dose 10 mg/kg, route oral; settings: in vivo; in short: as §1

Metabotropic glutamate receptor 1, sequence (P23385 whole entry): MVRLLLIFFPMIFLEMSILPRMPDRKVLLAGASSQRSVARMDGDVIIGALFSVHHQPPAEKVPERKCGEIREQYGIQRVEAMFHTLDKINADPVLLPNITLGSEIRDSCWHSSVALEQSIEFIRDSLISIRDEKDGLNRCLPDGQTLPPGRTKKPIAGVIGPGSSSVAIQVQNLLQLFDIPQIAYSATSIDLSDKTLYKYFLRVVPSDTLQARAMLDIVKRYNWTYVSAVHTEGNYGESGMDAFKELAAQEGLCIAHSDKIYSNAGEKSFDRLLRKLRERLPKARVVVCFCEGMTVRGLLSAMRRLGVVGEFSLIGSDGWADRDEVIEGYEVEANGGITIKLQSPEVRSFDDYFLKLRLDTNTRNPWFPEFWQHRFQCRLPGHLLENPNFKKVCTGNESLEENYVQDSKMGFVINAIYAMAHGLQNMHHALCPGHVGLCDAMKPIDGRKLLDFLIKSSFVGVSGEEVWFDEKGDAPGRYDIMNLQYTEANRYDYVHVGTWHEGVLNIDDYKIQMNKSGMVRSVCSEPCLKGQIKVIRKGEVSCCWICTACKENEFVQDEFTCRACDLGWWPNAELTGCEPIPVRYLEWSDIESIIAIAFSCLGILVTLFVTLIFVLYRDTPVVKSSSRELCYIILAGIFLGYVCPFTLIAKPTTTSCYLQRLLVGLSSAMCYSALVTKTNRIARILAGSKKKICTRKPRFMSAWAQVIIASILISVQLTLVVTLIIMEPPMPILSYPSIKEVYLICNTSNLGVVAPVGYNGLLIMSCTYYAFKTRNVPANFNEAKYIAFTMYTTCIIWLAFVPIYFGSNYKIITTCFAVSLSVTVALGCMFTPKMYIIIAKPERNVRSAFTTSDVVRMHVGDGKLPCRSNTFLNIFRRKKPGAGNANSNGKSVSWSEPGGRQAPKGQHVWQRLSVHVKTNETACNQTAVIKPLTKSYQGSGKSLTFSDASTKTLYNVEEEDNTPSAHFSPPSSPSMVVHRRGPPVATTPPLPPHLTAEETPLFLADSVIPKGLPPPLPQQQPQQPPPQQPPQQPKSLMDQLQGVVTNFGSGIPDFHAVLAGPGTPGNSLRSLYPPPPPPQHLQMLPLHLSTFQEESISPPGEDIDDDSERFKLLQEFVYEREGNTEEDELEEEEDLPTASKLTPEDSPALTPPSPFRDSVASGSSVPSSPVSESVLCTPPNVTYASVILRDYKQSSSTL

Row | IC50 [1] [nM] | Compound | other results
1 | 71 | O=C(NC12CC3CC(CC(C3)C1)C2)c1ccc2[nH]c3c(c2c1)CCNC3=O | bioavailability [2]: 12%; clearance [3]: 54 mL/min/kg; Cmax [4]: 37 ng/mL
2 | 93 | O=C(NC1C2CC3CC(C2)CC1C3)c1ccc2[nH]c3c(c2c1)CCNC3=O (centres undefined) | –
3 | 683 | O=C1NCc2c1[nH]c1ccc(OCc3ccccc3)cc21 | –
4 | 1020 | O=C1NN=CC2c3cc(OCc4ccccc4)ccc3NC12 (centres undefined) | –
5 | 16 | CCCOC(=O)c1[nH]c(C)c(C(=O)O[C@@H](C)C(C)(C)C)c1C | –
6 | 3980 | O=C1NCCc2c1[nH]c1cccc(OCc3ccccc3)c21 | –
7 | > 10000 | c1ccc(COc2ccc3[nH]c4c(c3c2)CCNC4)cc1 | –
8 | > 10000 | c1ccc(COc2ccc3c(c2)C2CCNCC2N3)cc1 (centres undefined) | –
9 | > 10000 | O=C1CCCc2c1[nH]c1ccc(OCc3ccccc3)cc21 | –
10 | > 10000 | CC(NC(=O)c1ccc2[nH]c3c(c2c1)CCNC3=O)C(C)(C)C (centres undefined) | –
11 | 120 | CC(N(C)C(=O)c1ccc2[nH]c3c(c2c1)CCNC3=O)C(C)(C)C (centres undefined) | –
12 | 226 | O=C(NC1CC2CCC1C2)c1ccc2[nH]c3c(c2c1)CCNC3=O (centres undefined) | –
13 | 104 | O=C1NCCc2c1[nH]c1ccc(OCc3ccccc3)cc21 | bioavailability [5]: 0%; bioavailability [6]: 9%; Cmax [4]: 145 ng/mL
14 | 312 | O=C(NCC12CC3CC(CC(C3)C1)C2)c1ccc2[nH]c3c(c2c1)CCNC3=O | –
15 | 4660 | O=C(Nc1ccc2[nH]c3c(c2c1)CCNC3=O)NC12CC3CC(CC(C3)C1)C2 | –
16 | 5560 | O=C1NCCc2c1[nH]c1ccc(OCC3CCCCC3)cc21 | –
17 | 1040 | O=C(Nc1ccccc1)c1ccc2[nH]c3c(c2c1)CCNC3=O | –
18 | 71 | O=C1NCCc2c1[nH]c1ccc(NC(=O)C34CC5CC(CC(C5)C3)C4)cc21 | clearance [3]: 52 mL/min/kg
19 | 4070 | O=C1NCCc2c1[nH]c1ccc(Oc3ccccc3)cc21 | –
20 | 1670 | O=C1NCCC2c3cc(OCc4ccccc4)ccc3NC12 (centres undefined) | –
21 | 167 | Cc1cc2[nH]c3c(c2cc1OCc1ccccc1)CCNC3=O | Activity [7]: Active; Activity [8]: Active; Ratio [9]: 6.1; bioavailability [2]: 36%; Cmax [4]: 264 ng/mL; Activity [10]: Active
22 | 2850 | O=C1NCCc2c1[nH]c1cc(OCc3ccccc3)ccc21 | –
23 | > 10000 | O=C1NCCc2c1[nH]c1ccc(O)cc21 | –
24 | 239 | CC(Oc1ccc2[nH]c3c(c2c1)CCNC3=O)C(C)(C)C (centres undefined) | –
25 | 380 | CC(Oc1ccc2[nH]c3c(c2c1)CCNC3=O)c1ccccc1 (centres undefined) | –
26 | > 10000 | COc1ccc2[nH]c3c(c2c1)CCNC3=O | –
